Common to all, as to type: functional
The subject of experiment [1] is Mus musculus. Description: Lowest dose level at which mice fell off inverted screen during testing 120 min after intraperitoneal dosage. In outline: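 Male Swiss-Webster mice (22-32 g), N = 5 per dose, given 10, 30, 100, 300 mg/kg ip. Tested 120 min after dosing on an inverted wire mesh screen. Value is the lowest dose level at which two or more mice fell off.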

Experiment [2] deals with Mus musculus. Description: Minimum effective dose at which mice were protected against tonic-extension produced by maximal electroshock during testing 120 min after intraperitoneal dosage. The following applies: ip, 2 h, read-out: MED. The method in brief: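 Male Swiss-Webster mice (22-32 g), N = 5 per dose; dosed ip at 10, 30, 100, 300 mg/kg. Tested 120 min after dosing for protection against tonic extension from maximal electroshock. Value is the dose level at which two or more mice were protected.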

Experiment [3] in a line: Protective index, ratio of ED50 ataxia and ED50 MES. In outline:
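Protective index is the ratio of the ataxia ED50 to the maximal electroshock ED50. Both were ip in mice and derived by quantal probit analysis.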

The subject of experiment [4] is Mus musculus. Description: Effective dose required to inhibit ataxia after intraperitoneal administration in experiment 2. The note with it: ip. The method in brief:
(§1)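 Ataxia in mice after ip dosing: in-house, falling from an inverted wire mesh screen (Swiss-Webster mice); in NINCDS studies, falling from a rotating rod (CF-1 mice, 30% polyethylene glycol vehicle). ED50 was obtained by quantal probit analysis.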

For experiment [5], the system named is Mus musculus. Nature of the experiment: Effective dose against convulsions induced by clonic pentylenetetrazole after intraperitoneal administration in experiment 2. The following applies: ip. The method in brief:
(§2)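 Male CF-1 mice (25-35 g) dosed ip. Pentylenetetrazol 85 mg/kg in 0.9% NaCl was given sc at the dorsal neck, and mice were observed 30 min. An anticonvulsant effect was prevention of all clonic seizures (≥5 s forelimb clonus). ED50 was obtained by quantal probit analysis; NINCDS testing used 30% polyethylene glycol vehicle.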

The test system of experiment [6] is Mus musculus. Description: Effective dose against convulsions induced by maximal electroshock (MES) after intraperitoneal administration in experiment 2. The following applies: ip. The method in brief: (§3)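 Mice dosed ip and challenged by maximal electroshock, scoring protection from seizures; N = 10 mice per time-course point. ED50 was obtained by quantal probit analysis. Swiss-Webster mice were used in-house; CF-1 mice were used in NINCDS testing, where drug was in 30% polyethylene glycol at 10 mL/kg.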
(In general: In the maximal electroshock model the usual endpoint is tonic extension of the hind limbs.)

Experiment [7] concerns Mus musculus. Description: Effective dose required for the inhibition of spontaneous locomotion after intraperitoneal administration in experiment 1. The following applies: ip.
Experiment [8] has as its system Mus musculus. Nature of the experiment: Effective dose required to inhibit ataxia after intraperitoneal administration in experiment 1. The note with it: ip. In outline:
as §1

Experiment [9] concerns Mus musculus. Nature of the experiment: Effective dose against convulsions induced by maximal electroshock (MES) after intraperitoneal administration in experiment 1. The following applies: ip. In outline:
as §3

Experiment [10] relates to Mus musculus. Description: Effective dose against convulsions induced by clonic pentylenetetrazole after intraperitoneal administration in experiment 1. The following applies: ip. The method in brief: as §2

Several values for one entry are separate records, joined by “and”; a condition that tells them apart may be missing. Equal values may be shown once.

In the experiment with Mus musculus [1], `CCCc1cccc(N2CCNCC2)n1.Cl` came in with an MTC of 3 mg/kg. In addition, in the experiment with Mus musculus [2], the minimal effective dose stood at 10 mg/kg.
In the experiment on Mus musculus [1], `CCCCCCCc1cccc(N2CCOCC2)n1` showed an MTC above 300 mg/kg. Moreover, the minimal effective dose in the experiment on Mus musculus [2] worked out at 300 mg/kg.
The like results for `CCCCCCC(CCCCCC)c1cccc(N2CCNCC2)n1` were, in that order, 100 mg/kg and above 300 mg/kg.
`CCCCCCCCCc1cccc(N2CCNCC2)n1`: the Ratio in experiment [3] is 5.4. The ED50 (in general, the midpoint of the dose-response relation) with Mus musculus [4] is 42 mg/kg; with Mus musculus [5], above 100 mg/kg; in the experiment with Mus musculus [6] it was 7.8 mg/kg; in the experiment with Mus musculus [7] it was 26 mg/kg; in the experiment with Mus musculus [8] it was 30 mg/kg; with Mus musculus [9], 5.6 mg/kg. The compound further returned an MTC with Mus musculus [1] of 30 mg/kg. Moreover, the minimal effective dose in the experiment on Mus musculus [2] is 10 mg/kg.
For `CCCCc1cccc(N2CCNCC2)n1`, the MTC in the experiment with Mus musculus [1] is 10 mg/kg. Besides, in the experiment with Mus musculus [2], the minimal effective dose was found to be 30 mg/kg.
Compound `CCCCCCCc1cccc(N2CCCNCC2)n1` gave an MTC with Mus musculus [1] of 100 mg/kg. The minimal effective dose in the experiment with Mus musculus [2] stood at 30 mg/kg.
`CCCCCCc1cccc(N2CCNCC2)n1`: the Ratio in experiment [3] was 3 and 2.9. Besides, the ED50 in the experiment on Mus musculus [4] is 46 mg/kg; in the experiment with Mus musculus [5], above 100 mg/kg; in the experiment with Mus musculus [6], 16 mg/kg; in the experiment on Mus musculus [7] it was 20 mg/kg; in the experiment on Mus musculus [8], 22 mg/kg; in the experiment on Mus musculus [9], 7.3 mg/kg. In the experiment with Mus musculus [1], this compound yielded an MTC of 100 mg/kg. The minimal effective dose with Mus musculus [2] was found to be 10 mg/kg.
In the experiment on Mus musculus [1], `CCCCCc1cccc(N2CCNCC2)n1` had an MTC of 30 mg/kg. Besides, in the experiment on Mus musculus [2], the minimal effective dose amounted to 10 mg/kg.
In turn, `CCCCCCCc1cccc(N2CCCCC2)n1` displayed an MTC in the experiment with Mus musculus [1] above 300 mg/kg. Also, the minimal effective dose in the experiment with Mus musculus [2] was above 300 mg/kg.
Turning to `NC(=O)N1c2ccccc2C=Cc2ccccc21` [CARBAMAZEPINE], in experiment [3], the Ratio came out at 8.2. The ED50 is 72 mg/kg with Mus musculus [4]; above 100 mg/kg with Mus musculus [5]; 8.8 mg/kg with Mus musculus [6]; 50 mg/kg in the experiment on Mus musculus [7]; above 100 mg/kg with Mus musculus [10]; 41 mg/kg in the experiment on Mus musculus [8]. The compound also registered an ED50 with Mus musculus [9] of 9.8 mg/kg.
Regarding `Cl.c1cc(CC2CCCCC2)nc(N2CCNCC2)c1`, the MTC in the experiment with Mus musculus [1] came out at 100 mg/kg. Further, the minimal effective dose in the experiment with Mus musculus [2] came to 100 mg/kg.
`c1ccc(CCc2cccc(N3CCNCC3)n2)cc1` returned an MTC in the experiment with Mus musculus [1] of 100 mg/kg. The minimal effective dose in the experiment with Mus musculus [2] is above 300 mg/kg.
For `CCCCCCCc1cccc(N2CCNCC2)n1`, the Ratio in [3] is 5.1 and 4.5. For the same compound, the ED50 turned out to be 29 mg/kg with Mus musculus [4]; 21 mg/kg in the experiment on Mus musculus [5]; 6.4 mg/kg in the experiment with Mus musculus [6]; 13 mg/kg with Mus musculus [7]; 45 mg/kg with Mus musculus [8]; 8.8 mg/kg in the experiment on Mus musculus [9]. This compound yielded an MTC in the experiment on Mus musculus [1] of 100 mg/kg. Also, the minimal effective dose in the experiment with Mus musculus [2] is 10 mg/kg.
`CCCCCCCCc1cccc(N2CCNCC2)n1` had an MTC in the experiment on Mus musculus [1] of 30 mg/kg. Also, the minimal effective dose in the experiment with Mus musculus [2] came to 10 mg/kg.
The compound `CCCCCCCCCCc1cccc(N2CCNCC2)n1` showed an MTC in the experiment with Mus musculus [1] of 100 mg/kg. Moreover, in the experiment with Mus musculus [2], the minimal effective dose was found to be 30 mg/kg.
Compound `Cc1cccc(N2CCNCC2)n1.Cl.Cl` had an MTC in the experiment on Mus musculus [1] of 30 mg/kg. Besides, the minimal effective dose in the experiment on Mus musculus [2] was above 300 mg/kg.
In the case of `CC(C)(C)c1cccc(N2CCNCC2)n1.Cl`, in the experiment with Mus musculus [1], the MTC stood at 30 mg/kg. Also, the minimal effective dose in the experiment with Mus musculus [2] is above 300 mg/kg.
The like results for `CCCCCCCc1cccc(N2CCN(C)CC2)n1.Cl` were, in that order, 300 mg/kg and 30 mg/kg.
The like results for `CC(C)c1cccc(N2CCNCC2)n1.Cl.Cl` were, in that order, 30 mg/kg and above 300 mg/kg.
In turn, `CCCCSc1cccc(N2CCNCC2)n1` displayed an MTC in the experiment with Mus musculus [1] of 100 mg/kg. Besides, in the experiment with Mus musculus [2], the minimal effective dose was 100 mg/kg.
In turn, `CCCCCCCc1ccnc(N2CCNCC2)c1` showed an MTC in the experiment on Mus musculus [1] of 100 mg/kg. Moreover, the minimal effective dose in the experiment with Mus musculus [2] was found to be 30 mg/kg.
Consider `O=C1NC(=O)C(c2ccccc2)(c2ccccc2)N1` [PHENYTOIN], for which the ED50 with Mus musculus [4] was 65 mg/kg; in the experiment on Mus musculus [5], above 100 mg/kg; in the experiment on Mus musculus [7] it was above 65 mg/kg; in the experiment on Mus musculus [8] it was 82 mg/kg; in the experiment on Mus musculus [9], 8 mg/kg.

The values are drawn from ChEMBL document CHEMBL1124485, “6-Alkyl-N,N-disubstituted-2-pyridinamines as anticonvulsant agents” (1989).
